# Source: PubChem BioAssay (several laboratories)
# HTRA1 inh: blocks human HTRA1 serine peptidase; Q92743; recombinant HTRA1, FP-rhodamine activity-based probe, fluorescence polarization; inhibition, % at 5.96 µM; 340,000 tested, 0.5% active; AID 504803; in the data active means inhibition above about 36%;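 further: 0% = enzyme with DMSO and 100% = wells lacking enzyme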
# PRMT1 inh: inhibitors of human PRMT1; recombinant PRMT1, activity-based probe fluorescence polarization; 370,000 tested, 1.3% active; inhibition, % at 2.79 µM;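 active means inhibition above about 21% made by adding two undisclosed values, limit read from the data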
# mABHD4 FP: inhibits mouse alpha/beta hydrolase domain 4 | purified mABHD4, FP-Rh probe fluorescence polarization | inhibition, % at 8.92 µM | 370,000 tested, 0.54% active | AID 720543;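 active means inhibition exceeding the mean over every tested compound plus 3 SD, cut at about 30% in these data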;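 further: 0% = plate median of compound wells and 100% = S159A mutant with DMSO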
# Target sequence (Q8VD66 whole entry, looked up, the tested form may be a part): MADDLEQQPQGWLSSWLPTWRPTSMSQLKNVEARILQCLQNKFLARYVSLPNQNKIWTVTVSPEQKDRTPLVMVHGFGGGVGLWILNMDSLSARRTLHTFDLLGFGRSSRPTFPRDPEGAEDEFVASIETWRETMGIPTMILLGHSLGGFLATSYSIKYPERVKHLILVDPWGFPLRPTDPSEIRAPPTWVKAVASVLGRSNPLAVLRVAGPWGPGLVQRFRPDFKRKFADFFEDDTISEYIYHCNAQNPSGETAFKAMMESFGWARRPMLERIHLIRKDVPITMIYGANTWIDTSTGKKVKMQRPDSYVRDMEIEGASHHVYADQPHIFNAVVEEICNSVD
#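 Assay system: mABHD4 protein; medium: HEPES pH 7.0, NaCl, Pluronic buffer; dosing: 8.92 µM, single dose; schedule: 45 min + 60 min at 25 °C; signal: FP readout, ex 525 nm / em 598 nm; read-out: normalized percent inhibition of probe labeling; repeats: single replicate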
# SIAE inh: human SIAE inhibition, primary screen; Q9HAT2; SIAE FP-Rh probe binding, fluorescence polarization; inhibition, % at 9.66 µM; 370,000 tested, 0.69% active;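 active means inhibition above a cutoff: mean of compounds within the control limits plus 3 SD of those, cut at about 17% in these data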;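 further: 0% = plate median of compound wells and 100% = probe without SIAE protein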
# TCR-CD3 inh: human TCR-CD3 binding inhibition; TAMRA-labeled TCR probe fluorescence, biochemical; inhibition, % at 9.4 µM; 360,000 tested, 0.37% active; AID 651800; in the data active means inhibition above about 19%;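 further: recombinant mutant TCR 2C K166C tagged with TAMRA read by polarization; 0% = receptor in buffer alone and 100% = receptor with positive control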
# ATG4B inhibitor: blocks human ATG4B protease cleavage of LC3 substrate. ATG4B cleavage of LC3-PLA2, NBD-HPC fluorescence, 1 h. inhibition, % at 8.33 µM. 340,000 tested, 0.51% active. AID 504462; in the data active means inhibition above about 40%
# Active calls of the source: *; . = not tested or not shown. Hits are enriched below; roughly 2.9% of the tested compounds scored in any of these assays.
SMILES,HTRA1 inh,PRMT1 inh,mABHD4 FP,SIAE inh,TCR-CD3 inh,ATG4B inhibitor
Oc1cc2c(cc1O)[C@@H](c1ccccc1)CNCC2,10,23*,13,10,-1,-1
CCCCCCCCCCCC1=C(O)C(=O)C=C(O)C1=O,43*,.,.,.,.,-35
C[C@@H]1[C@@H](c2ccccc2)c2cc3ccccc3nc2-c2nc3ccccc3cc2[C@@H]1C(=O)N1CCCC1,.,2,1,-1,.,.
CCc1nnc(NC(=O)c2ccc(S(=O)(=O)N3CCCC(C)C3)cc2)s1 (centres undefined),7,-2,2,0,12,-4
CC1=C(C(=O)OCc2ccccc2)C(c2ccc(C)o2)C2=C(CCCC2=O)N1 (centres undefined),-5,2,-4,33*,3,14
COc1ccc(/C=C2/SC(c3ccc(C)cc3)=NC2=O)cc1OC,-13,24*,8,-20,-7,-7
COc1ccc(C(NC(=O)c2cccnc2)c2cc(Cl)c3cccnc3c2O)cc1OC (centres undefined),45*,1,7,10,2,-3
O=C(CCN1CCCCC1)Nn1c(=S)[nH]c2ccccc2c1=O,-6,24*,1,4,-3,-7
O=C(CSc1ccccn1)Nc1ccc2c(c1)C(=O)c1ccccc1C2=O,1,1,8,-3,6,7
CC(=O)Nc1sc(N/N=C\c2ccc(O)cc2)nc1-c1cccs1,3,23*,2,0,-7,-8
COc1ccc(CSc2nnc(SCC(=O)Nc3ccccc3-c3ccccc3)s2)cc1,.,-1,-12,-6,.,.
Cc1ccccc1C(=O)N[C@@H](Cc1cccnc1)C(=O)N1CCC[C@H]1C(=O)NCCc1ccccc1Cl,.,5,6,0,-6,.
CC(C)(C)NC(=O)C(c1cccc2ccccc12)n1c(=O)c(-c2ccco2)nc2ccccc21 (centres undefined),.,22*,-14,0,-10,.
O=C(NCCCc1ccccc1)O[C@@H]1CC[C@@]23CCCN2C(=O)CCC[C@H]3C1,.,-3,3,-1,.,.
Cc1ccc2c(c1)-c1c(cnn1CC(=O)NC(C)CCc1ccco1)CO2 (centres undefined),-14,23*,-3,2,-3,-10
CCC(c1nnnn1Cc1ccco1)N(CCN1CCOCC1)Cc1cc2cc(C)ccc2[nH]c1=O (centres undefined),0,21*,4,3,8,-6
COc1ccc(NC(=O)/C(Cl)=C(/Cl)S(=O)Cc2ccc(Cl)cc2)cn1 (centres undefined),-11,32*,1,-3,-1,1
CCOc1ccc(NC(=S)NNC(=S)Nc2cccc(C(F)(F)F)c2)cc1,18,7,-1,2,-6,-4
COC(=O)C1CN(CC(C)C)CCS(=O)(=O)N1Cc1ccc(Cl)cc1 (centres undefined),.,-6,-1,3,.,.
O=C(O)c1cc(O)c2c(c1)C(=O)c1cccc(O)c1C2=O,31,32*,98*,12,11,-4
CC(C)=CCC/C(C)=C/Cc1c(O)ccc(C(=O)/C=C/c2ccc(O)cc2)c1O,-21,0,-42,-27,1,12
C=CCN1[C@H](CO)[C@H](c2ccccc2)[C@@H]1C#N,.,6,8,-5,.,.
COC(=O)C1CN(Cc2ccc(OC)cc2)CCS(=O)(=O)N1Cc1cn(Cc2ccc(OC)cc2)nn1 (centres undefined),.,2,3,-3,.,.
COc1ccc(C2NC(=S)NC3=C2CCCC3=C2SCCS2)cc1 (centres undefined),-57,8,-12,-31,-6,4
Cc1ccc(C(=O)c2coc3cc([N+](=O)[O-])c(O)c([N+](=O)[O-])c23)cc1,19,26*,17,14,0,4
SMILES,HTRA1 inh,PRMT1 inh,mABHD4 FP,SIAE inh,TCR-CD3 inh,ATG4B inhibitor
COC(=O)C1=C(C)N(Cc2ccccc2C(F)(F)F)C(=NCc2ccc3c(c2)OCO3)NC1c1ccccc1 (centres undefined),.,2,10,-4,-3,.
CN1c2cccc3cccc(c23)N(C)C1(C)C,5,17,27,4,-5,13
N#CC(C#N)=C(N)/C(C#N)=C/c1cc(O)c(O)c(O)c1,19,20,33*,-14,6,-1
CS(=O)(=O)c1sc2nc(-c3cccs3)cc(-c3ccccc3)c2c1N,-60,65*,6,-52,10,24
O=C(N/N=C/c1sc(N2CCOCC2)nc1-c1ccccc1)c1ccc(O)cc1,15,3,7,12,-6,-4
COC(=O)C1=C(C)N(Cc2ccc(C(F)(F)F)cc2)C(=NCC2CC2)NC1c1cccc(Cl)c1 (centres undefined),.,-3,29,4,-5,.
O=C1CC(N2CCC(c3nc4ccccc4s3)CC2)C(=O)N1Cc1ccccc1 (centres undefined),4,24*,1,1,3,-6
